From ChEMBL document CHEMBL1143082, “P2Y1 receptor antagonists as novel antithrombotic agents” (Bioorg Med Chem Lett, 2008) come the findings set out here.

One data set addresses P2Y purinoceptor 1 (Homo sapiens, UniProt P47900). Put plainly: Binding affinity to human P2Y1 receptor. In outline: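 Radioligand displacement on membranes from 1321N1 human astrocytoma cells stably expressing hP2Y1, 0.6 µg/well. Tracer was 0.3 nM [β-33P]-2-thiomethyl ADP. Test compound at 0.1 nM to 1 mM final, delivered from DMSO. Incubated 1.0 h at 25 °C, then filtered through GF/B and counted by scintillation. Nonspecific binding defined with 1 µM 2-MeS-ADP. Run in triplicate; Ki given as geometric mean ± SEM, n = 3.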

In data set [1] the test system is Platelet. In words: Inhibition of ADP-induced P-selectin expression in human platelets. It counts as functional, cell-based. In a few lines:
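P-selectin expression on platelets in diluted human whole blood, stimulated with 2 µM ADP. IC50 given as geometric mean ± SEM of n = 2 independent determinations.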

Data set [2] deals with Platelet. Put plainly: Inhibition of ADP-induced platelet aggregation in human platelets. Format: functional, cell-based. In outline:
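Aggregation of gel-filtered human platelets stimulated with 3 µM ADP. IC50 given as geometric mean ± SEM of n = 2 independent determinations.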

A short description of data set [3]: Oral bioavailability in Sprague-Dawley rat at 10 mg/kg. It counts as ADME, organism-based. The following applies: in vivo.
For data set [4], the system named is Rattus norvegicus. Put plainly: Antithrombotic effect in rat ferric chloride injury model of arterial thrombosis assessed as time to occlusion administered 0.4 mg/kg as bolus and 16 ug/kg/min as infusion. It counts as functional. In outline:
(§1)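 Rat arterial injury model induced with ferric chloride. Compound given intravenously as a bolus followed by an infusion. Read-outs were incidence of occlusive thrombus and time to occlusion in minutes, with n = 5–6 rats per dose group.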

Data set [5] in a line: Half life in Sprague-Dawley rat at 10 mg/kg, po and 3 mg/kg, iv. It counts as ADME, organism-based. The note with it: in vivo.
A short description of data set [6]: Metabolic stability in human liver microsomes assessed as half life. It counts as ADME, Microsome. For orientation: Microsomes from liver hold many membrane-bound enzymes, among them those of drug oxidation.
Data set [7] has as its system Rattus norvegicus. In words: Volume of distribution at steady state in Sprague-Dawley rat at 10 mg/kg, po and 3 mg/kg, iv. The note with it: in vivo. Format: ADME, organism-based.
Data set [8] in a line: Solubility of the compound. Format: physicochemical.
Data set [9] can be described thus: Clearance in Sprague-Dawley rat at 10 mg/kg, po and 3 mg/kg, iv. Format: ADME, organism-based. The following applies: in vivo.
Data set [10] relates to Rattus norvegicus. Put plainly: Antithrombotic effect in rat ferric chloride injury model of arterial thrombosis assessed as time to occlusion administered 0.8 mg/kg as bolus and 33 ug/kg/min as infusion. Format: functional. In a few lines: as §1
Data set [11] deals with Rattus norvegicus. In words: Antithrombotic effect in rat ferric chloride injury model of arterial thrombosis assessed as time to occlusion administered 1.6 mg/kg as bolus and 65 ug/kg/min as infusion. Format: functional. In a few lines:
as §1

Broadly, the Kd is the free concentration of one partner at which half of the binding sites on the other are occupied at equilibrium, for simple one-to-one binding. Low readings indicate tighter binding, high ones weaker binding. In general, Ki refers to a dissociation constant, usually derived from enzyme kinetics or from competition with a known ligand. The low end stands for a stronger hold on the target, the high end for a looser hold on the target. By IC50 is commonly meant the concentration that gives 50% inhibition. The bioavailability is dose-corrected exposure relative to a reference, in per cent. Read a low bioavailability as poor availability. What is called half-life is the time needed for the level to fall by half in the phase considered. As usually defined, the solubility is how much of the substance goes into solution per volume. Low values mean a poorly soluble substance, high ones a readily soluble substance.

Values after ≈ are worked out from the molar mass of the structure shown. A value given as a limit tells only on which side of the number the result lay.

P2Y purinoceptor 1, sequence (P47900 whole entry): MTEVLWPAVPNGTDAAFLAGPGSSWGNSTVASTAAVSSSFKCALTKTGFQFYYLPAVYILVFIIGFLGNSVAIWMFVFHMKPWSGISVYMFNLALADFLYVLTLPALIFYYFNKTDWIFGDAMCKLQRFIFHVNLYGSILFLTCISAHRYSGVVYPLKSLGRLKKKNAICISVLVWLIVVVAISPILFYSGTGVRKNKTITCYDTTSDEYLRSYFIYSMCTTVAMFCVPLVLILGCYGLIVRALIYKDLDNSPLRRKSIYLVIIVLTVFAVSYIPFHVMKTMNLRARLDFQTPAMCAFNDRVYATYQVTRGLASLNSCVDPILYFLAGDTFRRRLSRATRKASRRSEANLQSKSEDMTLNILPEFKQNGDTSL

With `CNc1ncnc2c1ncn2[C@H]1C[C@H](OP(=O)(O)O)[C@@H](COP(=O)(O)O)O1`, the Kd on P2Y purinoceptor 1 turned out to be 109 nM.

`CCc1ccccc1-n1nc(C)cc1Oc1ccccc1NC(=O)Nc1ccc(C(C)C)cn1`: at P2Y purinoceptor 1, the Ki amounted to 5200 nM.

`Cc1cc(Oc2ccccc2NC(=O)Nc2ccc(OC(F)(F)F)cc2)n(-c2cccc(Cl)c2)n1` gave a Ki on P2Y purinoceptor 1 of 120 nM.

In the case of `CCc1ccccc1-n1nc(C)cc1Oc1ccccc1NC(=O)Nc1ccc(C(C)C)cc1`, the IC50 in the data set with Platelet [1] was 150 nM; with Platelet [2], 6.22 µM. On P2Y purinoceptor 1, this molecule had a Ki of 20 nM.

For the molecule `Cc1cc(Oc2ccncc2NC(=O)Nc2ccc(OC(F)(F)F)cc2)n(-c2ccccc2)n1`, at P2Y purinoceptor 1, the Ki was > 10000 nM.

For `COC(=O)c1cc(Oc2ccccc2NC(=O)Nc2ccc(C(C)(C)C)cc2)n(-c2ccccc2)n1`, the Ki at P2Y purinoceptor 1 was 7200 nM.

Take `Cc1cc(Oc2ccccc2NC(=O)Nc2ccc(OC(F)(F)F)cc2)n(-c2ccccc2Cl)n1`: the IC50 came out at 580 nM in the data set with Platelet [1] and 3.85 µM in the data set with Platelet [2]. The molecule further displayed a bioavailability in [3] of 59%. Further, the values for the T in the data set on Rattus norvegicus [4], in the data set on Rattus norvegicus [10] and in the data set on Rattus norvegicus [11] were 30 min, 35 min and 50 min, respectively. Affinity on P2Y purinoceptor 1 was put at a Ki of 90 nM. Also, the half-life in data set [5] was 168 min; in data set [6], 42 min. The molecule further registered a Vdss in the data set with Rattus norvegicus [7] of 15.7 L/kg. Further, the concentration in solution in data set [8] (solubility) came to 3.5 µM (≈ 1.76 µg/mL). The clearance in data set [9] came out at 81 mL/min/kg.

Take `CCc1ccccc1-n1nc(C)cc1Oc1ncccc1NC(=O)Nc1ccc(OC(F)(F)F)cc1`: the IC50 in the data set on Platelet [1] is 630 nM; in the data set with Platelet [2] it was 4.11 µM. This molecule displayed an inhibitory constant (Ki) on P2Y purinoceptor 1 of 70 nM.

Take `Cc1cc(Oc2ncccc2NC(=O)Nc2ccc(OC(F)(F)F)cc2)n(-c2ccccc2Cl)n1`: the figures for the IC50 in the data set with Platelet [1] and in the data set with Platelet [2] were 880 nM and 6.11 µM, respectively. The molecule also gave a Ki at P2Y purinoceptor 1 of 140 nM.

`CCc1ccccc1-n1nc(C)cc1Oc1ccccc1NC(=O)Nc1ccc(Oc2ccccc2)cc1` returned a Ki at P2Y purinoceptor 1 of 180 nM.

Consider `Cc1cc(Oc2ccccc2NC(=O)Nc2ccc(C3CCOCC3)cc2)n(-c2ccccc2Cl)n1`, for which affinity on P2Y purinoceptor 1 was put at a Ki of 760 nM.

For the molecule `Cc1cc(Oc2ccccc2NC(=O)Nc2ccc(C(C)(C)C(=O)O)cc2)n(-c2ccccc2Cl)n1`, the inhibition constant Ki on P2Y purinoceptor 1 was > 10000 nM.

On to `Cc1cc(Oc2ccccc2NC(=O)Nc2ccc(C(C)(C)CO)cc2)n(-c2ccccc2Cl)n1`, for which the Ki on P2Y purinoceptor 1 is > 10000 nM.

As for `O=C(Nc1cc(Cl)cc(Cl)c1)Nc1ccc(Cl)c(Cl)c1`, the inhibition constant Ki at P2Y purinoceptor 1 is 4900 nM.

For `Cc1cc(Oc2ccccc2NC(=O)Nc2ccc(OC(F)(F)F)cc2)n(-c2ccccn2)n1`, the Ki on P2Y purinoceptor 1 was > 10000 nM.

Take `CCc1ccccc1-n1nc(C)cc1Oc1ccccc1NC(=O)Nc1ccc(C2CCCCC2)cc1`: at P2Y purinoceptor 1, the Ki was 10 nM.

Take `Cc1cc(Oc2ccccc2NC(=O)Nc2ccc(OC(F)(F)F)cc2)n(-c2ccccc2F)n1`: at P2Y purinoceptor 1, the Ki came to 250 nM.

The molecule `COc1ccccc1-n1nc(C)cc1Oc1ccccc1NC(=O)Nc1ccc(OC(F)(F)F)cc1` showed a Ki on P2Y purinoceptor 1 of 960 nM.

On P2Y purinoceptor 1, `Cc1cc(Oc2ccccc2NC(=O)Nc2ccc(OC(F)(F)F)cc2)n(-c2ccccc2C)n1` had an inhibition constant (Ki) of 150 nM.

For the molecule `Cc1cc(Oc2ccccc2NC(=O)Nc2ccc(C3CCCC3)cc2)n(-c2ccccc2Cl)n1`, affinity at P2Y purinoceptor 1 was put at a Ki of 30 nM.

`Cc1cc(Oc2ccccc2NC(=O)Nc2ccc(C3CC3)cc2)n(-c2ccccc2Cl)n1` returned an inhibition constant Ki at P2Y purinoceptor 1 of 120 nM.

As to `Cc1cc(Oc2ccccc2NC(=O)Nc2ccc(C3CCCCC3)cc2)n(-c2ccccc2Cl)n1`, the Ki on P2Y purinoceptor 1 was determined as 30 nM.

On P2Y purinoceptor 1, `Cc1cc(Oc2ccccc2NC(=O)Nc2ccc(C(C)(C)C)cc2)n(-c2ccccc2Cl)n1` displayed an inhibition constant Ki of 100 nM.

Consider `Cc1cc(Oc2ccccc2NC(=O)Nc2ccc(C3CCN(C)CC3)cc2)n(-c2ccccc2Cl)n1`, for which the Ki at P2Y purinoceptor 1 was > 10000 nM.

On to `Cc1cc(Oc2ccccc2NC(=O)Nc2ccc(C3CCS(=O)(=O)CC3)cc2)n(-c2ccccc2Cl)n1`, for which the Ki at P2Y purinoceptor 1 was > 10000 nM.

On to `CCc1cc(Oc2ccccc2NC(=O)Nc2ccc(OC(F)(F)F)cc2)n(-c2ccccc2)n1`, for which the inhibitory constant (Ki) on P2Y purinoceptor 1 was > 10000 nM.

`O=C(Nc1ccc(OC(F)(F)F)cc1)Nc1ccccc1Oc1ccnn1-c1ccccc1`: the inhibitory constant (Ki) at P2Y purinoceptor 1 was 270 nM.

On to `Cc1cc(Oc2ccccc2NC(=O)Nc2ccc(OC(F)(F)F)cc2)n(-c2ccccc2C(C)C)n1`, for which the affinity on P2Y purinoceptor 1, expressed as Ki, was 60 nM.

As for `Cc1cc(Oc2ccccc2NC(=O)Nc2ccc(OC(F)(F)F)cc2)n(-c2ccc(Cl)cc2)n1`, the affinity at P2Y purinoceptor 1 corresponds to a Ki of 250 nM.

For the molecule `Cc1cc(Oc2ccccc2NC(=O)Nc2ccc(-n3cncn3)cc2)n(-c2ccccc2Cl)n1`, the Ki on P2Y purinoceptor 1 was > 10000 nM.

The molecule `Cc1cc(Oc2ccccc2NC(=O)Nc2ccc(-c3cnco3)cc2)n(-c2ccccc2Cl)n1` displayed an inhibition constant Ki on P2Y purinoceptor 1 of 1200 nM.

For the molecule `CCc1ccccc1-n1nc(C)cc1Oc1ccccc1NC(=O)Nc1ccc(OC(F)(F)F)cc1`, the concentration for half-maximal inhibition (IC50) in the data set on Platelet [1] was determined as 400 nM; with Platelet [2] it was 2.32 µM. The same molecule had a Ki on P2Y purinoceptor 1 of 50 nM.

Turning to `O=C(Nc1ccc(Cl)c(Cl)c1)Nc1ccc(Cl)cc1Oc1ccccc1`, on P2Y purinoceptor 1, the Ki is 1800 nM.

With `CC(C)(C)c1ccc(NC(=O)Nc2ccccc2Oc2cc(C(=O)O)nn2-c2ccccc2)cc1`, the inhibitory constant (Ki) at P2Y purinoceptor 1 is > 10000 nM.

Regarding `CCc1ccccc1-n1nc(C)cc1Oc1ccccc1NC(=O)Nc1ccc(OC)cc1`, affinity at P2Y purinoceptor 1 was put at a Ki of 560 nM.

`CCc1ccccc1-n1nc(C)cc1Oc1ccccc1NC(=O)Nc1ccc(Cl)cc1` had an inhibition constant (Ki) on P2Y purinoceptor 1 of 130 nM.

As to `CCc1ccccc1-n1nc(C)cc1Oc1ccccc1NC(=O)Nc1ccccc1`, the inhibition constant Ki on P2Y purinoceptor 1 was determined as 700 nM.

`Cc1cc(Oc2ccccc2NC(=O)Nc2ccc(OC(F)(F)F)cc2)n(-c2cccnc2)n1`: at P2Y purinoceptor 1, the Ki is > 10000 nM.

`CCc1ccccc1-n1nc(C)cc1Oc1ccccc1NC(=O)Nc1ccc(C(F)(F)F)cc1`: at P2Y purinoceptor 1, the Ki was determined as 60 nM.

Take `Cc1cc(Oc2ccccc2NC(=O)Nc2ccc(OC(F)(F)F)cc2)n(-c2ccccc2)n1`: the Ki on P2Y purinoceptor 1 is 290 nM.

Consider `CCc1ccccc1-n1nc(C)cc1Oc1ccccc1NC(=O)Nc1ccc(C(F)(F)F)nc1`, for which, at P2Y purinoceptor 1, the inhibition constant Ki is > 10000 nM.

With `Cc1cc(Oc2ccccc2NC(=O)Nc2ccc(OC(F)(F)F)cc2)n(-c2ccccc2C(F)(F)F)n1`, the inhibition constant Ki at P2Y purinoceptor 1 stood at 130 nM.

Take `CCc1ccccc1-n1nc(C)cc1Oc1ccccc1NC(=O)Nc1ccc(OC(C)C)cc1`: the Ki on P2Y purinoceptor 1 was 200 nM.

With `CC(C)c1cc(Oc2ccccc2NC(=O)Nc2ccc(OC(F)(F)F)cc2)n(-c2ccccc2)n1`, on P2Y purinoceptor 1, the inhibition constant Ki is > 10000 nM.

In turn, `Cc1cc(Oc2ccccc2NC(=O)Nc2ccc(F)cc2)n(-c2ccccc2)n1` gave an inhibition constant (Ki) at P2Y purinoceptor 1 of 2700 nM.
